Test results taken from ChEMBL document CHEMBL2331170, “Synthesis and biological evaluation of novel pyranochalcone derivatives as a new class of microtubule stabilizing agents” (Eur J Med Chem, 2013).
Calls of active or inactive are those of the source. The rule behind the calls is not given here.

Experiments:
Mus musculus [1] = assay: Toxicity in human HepG2 cells xenografted Balb/C mouse assessed as behaviour changes at 2.5 to 10 mg/kg administered every 2 days for 3 weeks; format: organism-based; design: dose 2.5-10 mg/kg; details: in vivo
Summary of the method: (§1)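 Female Balb/C and nude mice (5–6 weeks) carried right-flank HepG2 xenografts (5 × 10⁶ cells). From ~100 mm³ tumor volume they were dosed at 2.5–10 mg/kg every two days for three weeks, six per group, with saline controls. Toxicity signs and mortality were checked daily. Body weight was measured every two days; feeding and behavior were observed.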

Mus musculus [2] = assay: Toxicity in human HepG2 cells xenografted Balb/C mouse assessed as feeding at 2.5 to 10 mg/kg administered every 2 days for 3 weeks; format: organism-based; design: dose 2.5-10 mg/kg; details: in vivo; summary of the method: as §1
Mus musculus [3] = assay: Toxicity in human HepG2 cells xenografted Balb/C mouse assessed as weight loss at 2.5 to 10 mg/kg administered every 2 days for 3 weeks; format: organism-based; design: dose 2.5-10 mg/kg; details: in vivo; summary of the method: as §1
HepG2 [4] = assay: Antitumor activity against human HepG2 cells xenografted in Balb/C mouse assessed as tumor growth inhibition rate compound administered every 2 days for 3 weeks measured on day 20; format: functional, cell-based
Summary of the method: (§2)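 HepG2 cells (5 × 10⁶/mouse) in HBSS implanted in the right flank of 5–6-week-old female Balb/C and athymic nude mice, six per group. Dosing began once tumors reached ~100 mm³: three weeks at 2.5, 5 or 10 mg/kg every two days, or Taxol 5 mg/kg every four days; controls got physiological saline. Tumor volume = π/6 × length × width². T/C (%) = treated/control tumor volume × 100. Inhibition = (1 − treated/control tumor weight) × 100.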

HepG2 [5] = assay: Antitumor activity against human HepG2 cells xenografted in Balb/C mouse assessed as tumor growth inhibition rate at 10 mg/kg administered every 2 days for 3 weeks measured on day 20; format: functional; details: read-out: TGI; summary of the method: as §2
HepG2 [6] = assay: Antitumor activity against human HepG2 cells xenografted in Balb/C mouse assessed as tumor growth inhibition rate at 5 mg/kg administered every 2 days for 3 weeks measured on day 20; format: functional; details: read-out: TGI; summary of the method: as §2
HepG2 [7] = assay: Antitumor activity against human HepG2 cells xenografted in Balb/C mouse assessed as tumor growth inhibition rate at 2.5 mg/kg administered every 2 days for 3 weeks measured on day 20; format: functional; details: read-out: TGI; summary of the method: as §2
Tubulin (Homo sapiens) [8] = molecular target: T1, Tubulin (Homo sapiens) (UniProt P68371+Q9H4B7+P0DPH7+P68366+Q13509+Q71U36+P04350+Q3ZCM7+P07437+P68363+Q9BQE3+Q6PEY2+Q13885+Q9BVA1+Q9BUF5); assay: Decrease in unassembled tubulin level in human HepG2 cells at 0.1 to 0.5 uM after 24 hrs by Western blot analysis; format: cell-based
Summary of the method: (§3)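 HepG2 cells were treated at 0.1 or 0.5 μM for 24 h and washed three times in PBS. They were lysed on ice for 30 min in 20 mM Tris-HCl pH 6.8, 1 mM MgCl₂, 2 mM EGTA, 1 mM PMSF, 1 mM orthovanadate, 0.5% NP-40 and protease inhibitor. Tubulin was immunoblotted with α-tubulin antibody and HRP secondary, with chemiluminescent detection.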

Tubulin (Homo sapiens) [9] = molecular target: T1, Tubulin (Homo sapiens); assay: Increase in polymerized tubulin level in human HepG2 cells at 0.1 to 0.5 uM after 24 hrs by Western blot analysis; format: cell-based; summary of the method: as §3
Tubulin (Sus scrofa) [10] = molecular target: T2, Tubulin (Sus scrofa) (UniProt P02554+P02550); assay: Stabilization of purified pig brain tubulin polymerization at 20 uM measured every 30 seconds by spectrophotometry
Summary of the method: (§4)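 It was pre-incubated 5 min with compound (5, 10, 20 μM), Taxol (5, 20 μM) or DMSO. GTP was added to 1 mM final to start assembly, followed as the rise in absorbance at 340 nm at 37 °C.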

Tubulin (Sus scrofa) [11] = molecular target: T2, Tubulin (Sus scrofa); assay: Stabilization of purified pig brain tubulin polymerization at 10 uM measured every 30 seconds by spectrophotometry; summary of the method: as §4
Tubulin (Sus scrofa) [12] = molecular target: T2, Tubulin (Sus scrofa); assay: Stabilization of purified pig brain tubulin polymerization at 5 uM measured every 30 seconds by spectrophotometry; summary of the method: as §4
Tubulin (Sus scrofa) [13] = molecular target: T2, Tubulin (Sus scrofa); assay: Stabilization of purified pig brain tubulin polymerization measured every 30 seconds by spectrophotometry; summary of the method: as §4
Tubulin (Sus scrofa) [14] = molecular target: T2, Tubulin (Sus scrofa); assay: Induction of purified pig brain tubulin depolymerization at 5 to 20 uM measured every 30 seconds by spectrophotometry; summary of the method: as §4
HepG2 [15] = assay: Cell cycle arrest in human HepG2 cells assessed as accumulation at G2/M phase at 1 uM after 24 hrs by flow cytometry (reference value: 17.07 %); format: functional
HepG2 [16] = assay: Cell cycle arrest in human HepG2 cells assessed as accumulation at G2/M phase at 0.2 uM after 24 hrs by flow cytometry (reference value: 17.07 %); format: functional
HepG2 [17] = assay: Cell cycle arrest in human HepG2 cells assessed as accumulation at G2/M phase at after 24 hrs by flow cytometry; format: functional, cell-based
HepG2 [18] = assay: Effect on microtubule network in human HepG2 cells assessed as abnormal mitotic spindles at 1 uM after 24 hrs by propidium iodide-FITC-based staining method; format: cell-based
Summary of the method: (§5)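 HepG2 cells were treated with 1.0 μM for 24 h. They were washed in PBS, fixed in cold 4% PFA for 10 min and blocked for 1 h in 5% goat serum/0.3% Triton/PBS. Staining used monoclonal anti-α-tubulin overnight at 4 °C, then Alexa Fluor 488 anti-mouse IgG for 30 min at room temperature, with propidium iodide for DNA. Cells were imaged by fluorescence or confocal microscopy.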

HepG2 [19] = assay: Effect on microtubule network in human HepG2 cells assessed as multiple tubulin bundles without chromosomes aligned at the metaphase plate with more dispersion of the chromosomes at 1 uM after 24 hrs by propidium iodide-FITC-based staining method; format: cell-based; summary of the method: as §5
[20] = Ratio of taxol IC50 to compound IC50 for mouse C26 cells by MTT assay; format: functional
A2780 = assay: Cytotoxicity against taxol-resistant human A2780 cells by MTT assay; format: functional, cell-based
[21] = Cytotoxicity against human MCF7/ADR cells by MTT assay; format: functional, cell-based; details: NCI/ADR-RES
HCT-8 = assay: Cytotoxicity against taxol-resistant human HCT8 cells by MTT assay; format: functional, cell-based
DU-145 = assay: Cytotoxicity against human DU145 cells by MTT assay; format: functional, cell-based
[22] = Cytotoxicity against human A2780S cells by MTT assay; format: functional, cell-based; details: A2780
PC-3 = assay: Cytotoxicity against human PC3 cells by MTT assay; format: functional, cell-based
[23] = Cytotoxicity against human ES2 cells by MTT assay; format: functional, cell-based; details: ES-2
SK-OV-3 = assay: Cytotoxicity against human SKOV3 cells by MTT assay; format: functional, cell-based
SK-HEP1 = assay: Cytotoxicity against human SKHEP1 cells by MTT assay; format: functional, cell-based
MCF7 = assay: Cytotoxicity against human MCF7 cells by MTT assay; format: functional, cell-based
Bel-7402 = assay: Cytotoxicity against human Bel7402 cells by MTT assay; format: functional, cell-based
[24] = Cytotoxicity against human SPC-A1 cells by MTT assay; format: functional, cell-based; details: SPCA1
[25] = Cytotoxicity against human H460 cells by MTT assay; format: functional, cell-based; details: NCI-H460
NCI-H358 = assay: Cytotoxicity against human NCI-H358 cells by MTT assay; format: functional, cell-based
HT-29 = assay: Cytotoxicity against human HT-29 cells by MTT assay; format: functional, cell-based
[26] = Cytotoxicity against mouse C26 cells by MTT assay; format: functional, cell-based
HCT-15 = assay: Cytotoxicity against human HCT15 cells by MTT assay; format: functional, cell-based
[27] = Cytotoxicity against human LO2 cells by MTT assay; format: cell-based; details: L02
Summary of the method: (§6)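 Log-phase cells were diluted to 40,000–50,000 cells/mL in medium with 10% FBS, 2 mM glutamine and antibiotics (37 °C, 5% CO₂). They were seeded in 96-well plates and treated with a range of doses. MTT was added for 4 h, the formazan was dissolved in DMSO, and absorbance was read at 590 nm.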

A-375 = assay: Cytotoxicity against human A375 cells by MTT assay; format: functional, cell-based; summary of the method: as §6
K562 = assay: Cytotoxicity against human K562 cells by MTT assay; format: functional, cell-based; summary of the method: as §6
HepG2 [28] = assay: Cytotoxicity against human HepG2 cells by MTT assay; format: functional, cell-based; summary of the method: as §6
HepG2 [29] = assay: Induction of microtubule polymerization in human HepG2 cells at 1 uM after 24 hrs by propidium iodide-FITC-based staining method
HepG2 [30] = assay: Antitumor activity against human HepG2 cells xenografted in Balb/C mouse assessed as tumor volume T/C ratio at 5 mg/kg administered every 2 days for 3 weeks measured on day 20 relative to control
HepG2 [31] = assay: Antitumor activity against human HepG2 cells xenografted in Balb/C mouse assessed as tumor volume T/C ratio at 10 mg/kg administered every 2 days for 3 weeks measured on day 20 relative to control
HepG2 [32] = assay: Antitumor activity against human HepG2 cells xenografted in Balb/C mouse assessed as tumor volume T/C ratio at 2.5 mg/kg administered every 2 days for 3 weeks measured on day 20 relative to control
HepG2 [33] = assay: Antitumor activity against human HepG2 cells xenografted in Balb/C mouse assessed as tumor growth inhibition rate at 5 mg/kg administered every 4 days for 3 weeks measured on day 20; format: functional; details: read-out: TGI; summary of the method: as §2
HepG2 [34] = assay: Antitumor activity against human HepG2 cells xenografted in Balb/C mouse assessed as tumor volume T/C ratio at 5 mg/kg administered every 4 days for 3 weeks measured on day 20 relative to control

T2 sequence (P02550 whole entry, looked up): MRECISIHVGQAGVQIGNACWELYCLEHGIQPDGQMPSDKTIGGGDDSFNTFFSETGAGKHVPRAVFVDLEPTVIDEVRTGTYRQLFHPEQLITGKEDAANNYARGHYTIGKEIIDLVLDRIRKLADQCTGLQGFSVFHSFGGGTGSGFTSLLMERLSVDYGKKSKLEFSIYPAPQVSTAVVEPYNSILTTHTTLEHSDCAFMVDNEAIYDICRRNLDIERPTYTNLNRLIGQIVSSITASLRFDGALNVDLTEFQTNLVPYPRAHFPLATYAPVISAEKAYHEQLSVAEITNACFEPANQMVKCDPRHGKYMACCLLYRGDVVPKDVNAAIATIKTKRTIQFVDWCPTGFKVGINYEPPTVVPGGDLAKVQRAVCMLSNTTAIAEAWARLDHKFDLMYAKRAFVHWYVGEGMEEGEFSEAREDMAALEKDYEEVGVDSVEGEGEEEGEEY
T2 sequence (P02554 whole entry, looked up): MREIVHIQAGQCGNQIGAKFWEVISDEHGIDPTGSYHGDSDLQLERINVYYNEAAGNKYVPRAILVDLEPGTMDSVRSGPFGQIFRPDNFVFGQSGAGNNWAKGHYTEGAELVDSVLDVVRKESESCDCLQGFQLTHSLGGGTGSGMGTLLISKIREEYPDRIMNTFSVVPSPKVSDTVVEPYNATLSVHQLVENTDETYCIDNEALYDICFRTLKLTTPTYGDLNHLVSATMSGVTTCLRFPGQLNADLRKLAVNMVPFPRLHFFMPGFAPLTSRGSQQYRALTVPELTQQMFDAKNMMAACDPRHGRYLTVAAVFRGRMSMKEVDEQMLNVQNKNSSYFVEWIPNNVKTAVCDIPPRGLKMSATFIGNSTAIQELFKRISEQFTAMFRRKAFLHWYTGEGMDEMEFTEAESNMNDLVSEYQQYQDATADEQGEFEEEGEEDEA

## CCC(=O)Oc1cc(/C=C/C(=O)c2ccc(OC)c3c2OC(C)(C)C=C3)ccc1OC
Mus musculus [1]
  Activity: Non-toxic
Mus musculus [2]
  Activity: Non-toxic
Mus musculus [3]
  Activity: Non-toxic
HepG2 [4]
  TGI: Dose-dependent effect
HepG2 [5]
  inhibition in vivo at 10 mg/kg: 69.7%
HepG2 [6]
  inhibition in vivo at 5 mg/kg: 57.6%
HepG2 [7]
  inhibition in vivo at 2.5 mg/kg: 54.3%
Tubulin (Homo sapiens) [8]
  Activity: Active
Tubulin (Homo sapiens) [9]
  Activity: Active
Tubulin (Sus scrofa) [10]
  Activity: 32%
Tubulin (Sus scrofa) [11]
  Activity: 16.3%
Tubulin (Sus scrofa) [12]
  Activity: 10%
Tubulin (Sus scrofa) [13]
  Activity: Dose-dependent effect
Tubulin (Sus scrofa) [14]
  Activity: inactive
HepG2 [15]
  Activity: 76.02%
HepG2 [16]
  Activity: 67.76%
HepG2 [17]
  Activity: Dose-dependent effect
HepG2 [18]
  Activity: Active
HepG2 [19]
  Activity: Active
[20]
  Ratio IC50: 3
A2780
  IC50: 1330 nM
[21]
  IC50: 160 nM
HCT-8
  IC50: 1690 nM
DU-145
  IC50: 190 nM
[22]
  IC50: 220 nM
PC-3
  IC50: 90 nM
[23]
  IC50: 100 nM
SK-OV-3
  IC50: 350 nM
SK-HEP1
  IC50: 320 nM
MCF7
  IC50: 190 nM
Bel-7402
  IC50: 400 nM
[24]
  IC50: 22300 nM
[25]
  IC50: 4050 nM
NCI-H358
  IC50: 150 nM
HT-29
  IC50: 200 nM
[26]
  IC50: 310 nM
HCT-15
  IC50: 100 nM
[27]
  IC50: > 10000 nM
A-375
  IC50: 240 nM
K562
  IC50: 160 nM
HepG2 [28]
  IC50: 90 nM
HepG2 [29]
  Activity: Active
HepG2 [30]
  T/C at 5 mg/kg: 32.4%
HepG2 [31]
  T/C at 10 mg/kg: 33.9%
HepG2 [32]
  T/C at 2.5 mg/kg: 34.9%

## CC(=O)O[C@H]1C(=O)[C@@]2(C)[C@H]([C@H](OC(=O)c3ccccc3)[C@]3(O)C[C@H](OC(=O)[C@H](O)[C@@H](NC(=O)c4ccccc4)c4ccccc4)C(C)=C1C3(C)C)[C@]1(OC(C)=O)CO[C@@H]1C[C@@H]2O [PACLITAXEL]
HepG2 [33]
  inhibition in vivo at 5 mg/kg: 59.1%
Tubulin (Sus scrofa) [10]
  Activity: 23.8%
Tubulin (Sus scrofa) [12]
  Activity: 6.3%
A2780
  IC50: 8250 nM
[21]
  IC50: 6900 nM
HCT-8
  IC50: 13300 nM
DU-145
  IC50: 30 nM
PC-3
  IC50: 140 nM
[23]
  IC50: 100 nM
SK-OV-3
  IC50: 100 nM
SK-HEP1
  IC50: 240 nM
MCF7
  IC50: 660 nM
Bel-7402
  IC50: > 2000 nM
[24]
  IC50: 5300 nM
[25]
  IC50: 24000 nM
NCI-H358
  IC50: 10 nM
HT-29
  IC50: 450 nM
[26]
  IC50: 1050 nM
HCT-15
  IC50: 120 nM
HepG2 [34]
  T/C at 5 mg/kg: 32.4%
